Measured values: ChEMBL document CHEMBL4715734, “Discovery of the Potent and Selective M1 PAM-Agonist N-[(3R,4S)-3-Hydroxytetrahydro-2H-pyran-4-yl]-5-methyl-4-[4-(1,3-thiazol-4-yl)benzyl]pyridine-2-carboxamide (PF-06767832): Evaluation of Efficacy and Cholinergic Side Effects” (J Med Chem, 2016)
Calls of active or inactive are those of the source. No cut-off for these calls is given here.

Key:
[1] = Toxicity in dog assessed as induction of watery feces at 5 mg/kg, po using spray-dried dispersion formulation; format: organism-based, Canis lupus familiaris; details: in vivo
[2] = target: T1, Muscarinic acetylcholine receptor M1 (Homo sapiens) (UniProt P11229); test: Binding affinity to muscarinic M1 receptor (unknown origin) assessed as recruitment of beta-arrestin by Path Hunter assay; format: cell-based; details: CHO, filed as positive allosteric modulator
T1 sequence (whole entry): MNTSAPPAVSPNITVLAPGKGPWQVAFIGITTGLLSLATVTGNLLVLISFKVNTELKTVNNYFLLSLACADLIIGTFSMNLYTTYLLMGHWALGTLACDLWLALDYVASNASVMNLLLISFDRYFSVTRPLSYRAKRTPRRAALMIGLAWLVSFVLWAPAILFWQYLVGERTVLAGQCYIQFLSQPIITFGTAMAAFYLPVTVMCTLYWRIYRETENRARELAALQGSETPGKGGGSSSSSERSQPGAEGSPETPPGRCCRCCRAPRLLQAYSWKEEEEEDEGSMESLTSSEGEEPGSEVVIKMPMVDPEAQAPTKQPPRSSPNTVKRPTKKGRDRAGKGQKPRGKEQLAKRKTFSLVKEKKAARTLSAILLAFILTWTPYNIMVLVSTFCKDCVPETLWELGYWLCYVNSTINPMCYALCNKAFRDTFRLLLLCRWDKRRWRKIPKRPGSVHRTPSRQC

[3] = Unbound brain concentration in […] in Sprague-Dawley rat model at 3.2 mg/kg, sc measured after 1.67 hrs; format: ADME, organism-based; details: in vivo
Summary of the method: (§1)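 Randomly selected animals (N=2/dose) at the end of the rat PPI study, T = 1.67 h. Dosed subcutaneously as a suspension in 0.5% methylcellulose in water. Plasma and brain concentrations were averaged.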

[4] = target: T2, Muscarinic acetylcholine receptor M1 (Homo sapiens, UniProt P11229); test: Agonist activity at muscarinic M1 receptor (unknown origin) expressed in CHO cells assessed as accumulation of inositol phosphate measured after 30 mins by HTRF assay; format: functional, cell-based
T2 sequence (P11229 whole entry): T1 sequence (whole entry)

[5] = Ratio of AUC in C57BL/6 mouse brain to plasma at 1 mg/kg, sc; format: ADME, organism-based; details: brain and plasma, read-out: Ratio AUC
[6] = Oral bioavailability in dog at 0.5 mg/kg; format: ADME, organism-based, Canis lupus familiaris; details: in vivo
[7] = Unbound plasma concentration in […] in Sprague-Dawley rat model at 1 mg/kg, sc measured after 1.67 hrs; format: ADME, organism-based; details: in vivo; summary of the method: as §1
[8] = Toxicity in male Beagle dog assessed as increase in blood pressure at 3 mg/kg, po observed upto 9 hrs post last dose by telemetry; format: organism-based, Canis lupus familiaris; details: in vivo
Summary of the method: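 Crossover telemetry study in dogs at three oral doses (0.3, 1 and 3 mg/kg), N=4. Endpoints were blood pressure, maximum systolic left ventricular pressure, LV +dP/dt max, activity, heart rate, and RR, QT and QTc intervals, followed up to 9 h post dose.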

[9] = Lipophilicity, log D of compound; format: physicochemical; details: octanol/water
[10] = Ratio of AUC in rat brain to fAUC in rat plasma; format: ADME, cell-free; details: in vivo
[11] = Toxicity in dog at 1 mg/kg, po using spray-dried dispersion formulation; format: organism-based, Canis lupus familiaris; details: in vivo
[12] = Toxicity in po dosed dog assessed as NOAEL using spray-dried dispersion formulation; format: organism-based, Canis lupus familiaris; details: in vivo
[13] = Toxicity in dog assessed as salivation at 45 mg/kg, po using spray-dried dispersion formulation measured after 45 mins; format: organism-based, Canis lupus familiaris; details: in vivo, 0.75 h
[14] = Toxicity in male rat assessed as increase in food intake at 30 mg/kg, po administered for 14 days; details: in vivo, 336 h
[15] = Fraction unbound in rat brain; format: ADME, cell-free
[16] = Toxicity in dog assessed as salivation at 5 mg/kg, po using spray-dried dispersion formulation; format: organism-based, Canis lupus familiaris; details: in vivo
Mus musculus [17] = test: Reversal of amphetamine-induced hyperlocomotion in C57BL/6J mouse at 1 mg/kg, sc incubated for 30 mins followed by addition of amphetamine measured after 90 mins; format: functional, organism-based; details: time 120.0 min
Summary of the method: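 The compound was given sc as a solution in 5/15/80 DMSO/Solutol/water, and amphetamine-induced locomotor activity was compared with vehicle. Plasma and brain exposure came from a satellite group (N=2/dose) sampled at 1 h after the same dosing.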

[18] = Unbound plasma concentration in […] in Sprague-Dawley rat model at 3.2 mg/kg, sc measured after 1.67 hrs; format: ADME, organism-based; details: in vivo; summary of the method: as §1
[19] = Partial agonist activity at muscarinic M2/M3 receptor in Hartley guinea pig ileum assessed as stimulation of contraction relative to carbachol; format: tissue-based, Cavia porcellus
Summary of the method: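 Agonist mode used a guinea pig ileum tissue bath with the compound applied alone. Concentration–response curves were run with or without the non-selective muscarinic antagonist atropine. Contraction was expressed relative to the maximal carbachol response.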

[20] = In vivo positive allosteric modulation of muscarinic M1 receptor in CD1 mouse assessed as increase in ACh-induced IP-1 levels in […] tissue at 1 mg/kg, sc measured after 2 hrs by HTRF assay relative to baseline; format: functional
Summary of the method: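 Given sc as a solution in 5/15/80 DMSO/Solutol/water. Striatal IP1 was read 2 h after dosing and expressed as fold increase over baseline. Compound levels were measured in striatal tissue at 2 h (N=5/dose). Each animal's fold increase was plotted against its unbound brain concentration.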

[21] = Toxicity in dog assessed as emesis at 5 mg/kg, po using spray-dried dispersion formulation; format: organism-based, Canis lupus familiaris; details: in vivo
Summary of the method: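 Dogs received single escalating oral doses as a spray-dried dispersion (10% drug loading with HPMCAS-M). The dispersion was suspended in 0.5 wt% methylcellulose/0.5 wt% HPMCAS in 20 mM tris buffer, pH 7.4. One dog per sex per dose was used, and clinical signs were recorded.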

[22] = Toxicity in dog assessed as salivation at 15 mg/kg, po using spray-dried dispersion formulation; format: organism-based, Canis lupus familiaris; details: in vivo
[23] = Unbound plasma concentration in CD-1 mouse at 10 mg/kg, sc measured after 2 hrs by LC-MS/MS analysis; format: ADME, organism-based; details: in vivo
[24] = Fraction unbound in cynomolgus monkey plasma; format: ADME, cell-free, Macaca fascicularis
Mus musculus [25] = test: In vivo positive allosteric modulation of muscarinic M1 receptor in CD-1 mouse assessed as increase in ACh-induced IP-1 levels in […] tissue administered subcutaneously measured after 2 hrs by HTRF assay; format: functional, organism-based
Summary of the method: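 Mice were dosed subcutaneously with a solution in 5/15/80 DMSO/Solutol/water across a 0.1–10 mg/kg dose series. IP1 accumulation in striatum was measured over a 2 h treatment and expressed as fold increase over baseline for each animal. Compound levels were measured in striatal tissue at 2 h (N=5/dose), and unbound brain concentration was derived from these.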

[26] = target: T2, Muscarinic acetylcholine receptor M1; test: Partial agonist activity at human muscarinic M1 receptor stably expressed in CHO cells assessed as increase in intracellular calcium level measured after 10 mins by Fluo-8AM dye based FLIPR TETRA method; format: functional, cell-based
[27] = Ratio of fAUC in CD-1 mouse brain to plasma at 1 to 10 mg/kg, sc measured after 2 hrs by LC-MS/MS analysis; format: ADME, organism-based; details: brain and plasma, dose 1-10 mg/kg, read-out: Ratio AUC
[28] = target: T2, Muscarinic acetylcholine receptor M1; test: Partial agonist activity at muscarinic M1 receptor (unknown origin) assessed as recruitment of beta-arrestin by Path Hunter assay; format: cell-based, CHO
[29] = fCmax in rat at 15 mg/kg, po administered for 14 days; format: ADME, organism-based; details: in vivo, 336 h, time 14 day
Summary of the method: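 2-week repeat oral dosing in rats, 0.5% methylcellulose formulation; N=4/sex/dose; doses 3, 10, 30 (males)/15 (females) mg/kg; unbound exposures reported per dose and sex.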

SMILES: Cc1cnc(C(=O)N[C@H]2CCOC[C@@H]2O)cc1Cc1ccc(-c2cscn2)cc1
- Activity [1]: Toxic
- Ka [2]: 20 µM
- Drug uptake(free) [3]: 44.4 nM
- EC50 [4]: ≥ 9.2 µM
- Kp [5]: 0.2
- bioavailability [6]: 43%
- Cp(f) [7]: 45.6 nM
- Activity [8]: 7 mmHg
- logD [9]: 2.2
- Ratio AUC [10]: 0.36
- Activity [11]: Non-Toxic
- NOAEL [12]: 5 mg/kg
- Activity [13]: Toxic
- Activity [14]: Non-Toxic
- Fu [15]: 4%
- Activity [16]: Toxic
- Activity (Mus musculus [17]): Active
- Cp(f) [18]: 123 nM
- Emax [19]: 77%
- fold change (FC) [20]: 2
- Activity [21]: Toxic
- Activity [22]: Toxic
- Cp(f) [23]: 574 nM
- Fu [24]: 3.2%
- Activity (Mus musculus [25]): Dose-dependent effect
- EC50 [26]: ≥ 3.9 µM
- Kp uu at 2 h [27]: 0.34
- EC50 [28]: 3.9 µM
- fCmax [29]: 708 nM
